Results as given in ChEMBL document CHEMBL1128450, “Mononucleoside phosphotriester derivatives with S-acyl-2-thioethyl bioreversible phosphate-protecting groups: intracellular delivery of 3'-azido-2',3'-dideoxythymidine 5'-monophosphate” (J Med Chem, 1995).
“And” between values parts separate entries of the source, which are not always exact repeats. Equal entries are not always repeated.

Assays:
CEM-SS [1] = assay: Antiviral activity in CEM-SS cell line infected with HIV-1 and cytotoxic concentration required to reduce the viability of uninfected cells by 50%; format: functional; details: Homo sapiens
Method in brief: (§1)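 Uninfected cells were exposed to compound for 5 days, and viability was read by colorimetric MTT test. Values average at least three separate experiments.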

CEM-SS [2] = assay: Antiviral activity in CEM-SS cell line infected with HIV-1 and Concentration required to inhibit the replication of HIV-1 by 50% was determined; format: functional, cell-based; details: Homo sapiens
Method in brief: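 Cells infected with HIV-LAI at 100 TCID50 for 30 min, washed twice, then cultured with a range of compound concentrations for 5 days (6 days for CEM/TK⁻). Virus production was read as reverse transcriptase activity in the culture supernatant. EC50 was taken from a median effect plot of the dose–effect data, averaging at least three separate experiments.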

MT4 [3] = assay: Antiviral activity in MT-4 cell line infected with HIV-1 and Concentration required to inhibit the replication of HIV-1 by 50% was determined; format: functional, cell-based; details: Homo sapiens
Method in brief: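 HIV-1 IIIB at 50 TCID50 adsorbed to MT-4 cells for 30 min, followed by two washes and 5 days of culture with graded compound concentrations. Protection from virus-induced cytopathogenicity was read by MTT reduction to formazan. EC50 was taken from a median effect plot, averaging at least three separate experiments.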

MT4 [4] = assay: Antiviral activity in MT-4 cell line infected with HIV-1 and cytotoxic concentration required to reduce the viability of uninfected cells by 50%; format: functional; details: Homo sapiens; method in brief: as §1
[5] = Selectivity Index measured as the ratio of CC50(CEM-SS) to EC50(CEM-SS).; format: functional
[6] = Selectivity Index measured as the ratio of CC50(CEM/TK) to EC50(CEM/TK).; format: functional
CEM/TK- (Homo sapiens) [7] = assay: Antiviral activity in CEM/TK cell line infected with HIV-1 and Concentration required to inhibit the replication of HIV-1 by 50% was determined
CEM/TK- (Homo sapiens) [8] = assay: Antiviral activity in CEM/TK cell line infected with HIV-1 and cytotoxic concentration required to reduce the viability of uninfected cells by 50%
[9] = Half life evaluated in Total Cell Extract(TCE).; format: ADME; details: for half-life: total cell extract (TCE)
Method in brief: (§2)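 Compounds at 5 × 10⁻⁵ M initial were incubated at 37 °C in total cell extract from CEM-SS cells. Crude aliquots were analysed by on-line precolumn-cleaning HPLC, with and without ion-pairing reagent, on a C18 column using an ammonium acetate/acetonitrile gradient, with areas read at 266 nm. Half-lives came from pseudo-first-order rate constants fitted to kinetic models by exponential regression.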

[10] = Half life evaluated in Culture Medium(CM); format: ADME; details: for half-life: culture medium (CM)
Method in brief: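 Compounds at 5 × 10⁻⁵ M initial were incubated at 37 °C in RPMI 1640 with 10% heat-inactivated fetal calf serum. Crude aliquots were analysed by on-line ISRP precolumn-cleaning HPLC, with and without tetrabutylammonium ion-pairing, on a C18 column using an ammonium acetate pH 6.0/acetonitrile gradient. Species were quantified from peak areas at 266 nm. Half-lives were derived from pseudo-first-order rate constants fitted by mono- or polyexponential regression.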

[11] = Half life evaluated in Total Cell Extract(TCE) for determination 1.; format: ADME; method in brief: as §2
[12] = Half life evaluated in Total Cell Extract(TCE) for determination 2.; format: ADME; method in brief: as §2
[13] = Half life evaluated in Total Cell Extract(TCE) for determination 3.; format: ADME; method in brief: as §2

Row | Structure (SMILES) | EC50 (CEM-SS [2]) | EC50 (CEM/TK- (Homo sapiens) [7]) | half-life [9] | half-life [10] | half-life [11] | half-life [12] | half-life [13] | CC50 (CEM-SS [1]) | EC50 (MT4 [3]) | CC50 (MT4 [4]) | Selectivity index [5] | Selectivity index [6] | CC50 (CEM/TK- (Homo sapiens) [8]) | T1/2 [9] | T1/2 [10]
1 | Cc1cn(C2CC(N=[N+]=[N-])C(COP(=O)(O)OCCS)O2)c(=O)[nH]c1=O (centres undefined) | – | – | – | – | 2.3 h | 9 h | 10.5 h | – | – | – | – | – | – | – | –
2 | Cc1cn([C@H]2C[C@H](N=[N+]=[N-])[C@@H](CO)O2)c(=O)[nH]c1=O [ZIDOVUDINE] | 0.006 µM | > 100 µM | – | – | – | – | – | > 100 µM | 0.017 µM | 75 µM | > 17300 | – | > 100 µM | – | –
3 | Cc1cn(C2CC(N=[N+]=[N-])C(COP(=O)(O)OCCSC(=O)C(C)C)O2)c(=O)[nH]c1=O (centres undefined) | – | – | 7.1 h | 12.3 h | – | – | – | – | – | – | – | – | – | – | –
4 | Cc1cn(C2CC(N=[N+]=[N-])C(COP(=O)(OCCSC(=O)c3ccccc3)OCCSC(=O)c3ccccc3)O2)c(=O)[nH]c1=O (centres undefined) | 0.125 µM | 0.32 µM | – | – | – | – | – | > 1 µM | 0.076 µM | > 1 µM | > 8 | > 4 | > 1 µM | – | –
5 | Cc1cn([C@H]2C[C@H](N=[N+]=[N-])[C@@H](COP(=O)(O)O)O2)c(=O)[nH]c1=O [AZIDOTHYMIDINE MONOPHOSPHATE] | – | – | 4 h | 50 h | – | – | – | – | – | – | – | – | – | 4 h | 72 h and 67 h
6 | Cc1cn(C2CC(N=[N+]=[N-])C(COP(=O)(OCCSSCCO)OCCSSCCO)O2)c(=O)[nH]c1=O (centres undefined) | 0.023 µM | 0.55 µM | – | – | – | – | – | > 100 µM | 0.054 µM | > 100 µM | > 4300 | > 180 | > 100 µM | – | –

The next lines start with results.

Row | EC50 (CEM-SS [2]) | EC50 (CEM/TK- (Homo sapiens) [7]) | half-life [9] | half-life [10] | half-life [11] | half-life [12] | half-life [13] | Structure (SMILES) | CC50 (CEM-SS [1]) | EC50 (MT4 [3]) | CC50 (MT4 [4]) | Selectivity index [5] | Selectivity index [6] | CC50 (CEM/TK- (Homo sapiens) [8]) | T1/2 [9] | T1/2 [10]
7 | 0.077 µM | 0.255 µM | – | – | – | – | – | Cc1cn(C2CC(N=[N+]=[N-])C(COP(=O)(OCOC(=O)C(C)(C)C)OCOC(=O)C(C)(C)C)O2)c(=O)[nH]c1=O (centres undefined) | 67 µM | 0.052 µM | 59 µM | 860 | 250 | 65.5 µM | – | –
8 | 0.015 µM | 0.45 µM | 1.05 h | 103 h | – | – | – | Cc1cn(C2CC(N=[N+]=[N-])C(COP(=O)(OCCSC(=O)C(C)(C)C)OCCSC(=O)C(C)(C)C)O2)c(=O)[nH]c1=O (centres undefined) | > 10 µM | 0.81 µM | > 10 µM | > 670 | > 22 | > 10 µM | – | –
9 | 0.022 µM | 0.049 µM | < 0.0833 h | 9 h | – | – | – | CC(=O)SCCOP(=O)(OCCSC(C)=O)OCC1OC(n2cc(C)c(=O)[nH]c2=O)CC1N=[N+]=[N-] (centres undefined) | 93 µM | 0.05 µM | 67 µM | 4300 | > 2050 | > 100 µM | – | –
10 | 0.046 µM | 0.52 µM | 0.75 h | 9 h | – | – | – | Cc1cn(C2CC(N=[N+]=[N-])C(COP(=O)(OCCSC(=O)C(C)C)OCCSC(=O)C(C)C)O2)c(=O)[nH]c1=O (centres undefined) | > 10 µM | 0.048 µM | > 10 µM | > 200 | > 17 | > 10 µM | – | –
11 | – | – | 7.2 h | 21.3 h | – | – | – | Cc1cn(C2CC(N=[N+]=[N-])C(COP(=O)(O)OCCSC(=O)C(C)(C)C)O2)c(=O)[nH]c1=O (centres undefined) | – | – | – | – | – | – | – | –
12 | – | – | < 0.0833 h | 8.9 h | – | – | – | CC(=O)SCCOP(=O)(O)OCC1OC(n2cc(C)c(=O)[nH]c2=O)CC1N=[N+]=[N-] (centres undefined) | – | – | – | – | – | – | – | –
